KCNK3 inh = human KCNK3 channel inhibition, primary screen | AID 602410 | O14649 | hit rate 0.84% among 340,000 | B-score at 10 µM | CHO-KCNK3 thallium flux, FluxOR fluorescence; active compounds read low;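 active = B-score under library mean minus 4 SD, starting fluorescence ratio at most library mean plus 5 SD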;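 also: more negative B-score means stronger inhibition of thallium flux through KCNK3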
KCNK9 inh = human KCNK9 channel inhibition. Q9NPC2. HEK293 KCNK9, FluxOR thallium flux fluorescence; active compounds read low. B-score at 10 µM. hit rate 1.2% among 310,000. AID 488922;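 active = ratio B-score over 3 SD below the library mean, with starting fluorescence within 5 SD of its mean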;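 also: negative B-score means less thallium flux so channel inhibition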
Target sequence (Q9NPC2 whole entry, looked up): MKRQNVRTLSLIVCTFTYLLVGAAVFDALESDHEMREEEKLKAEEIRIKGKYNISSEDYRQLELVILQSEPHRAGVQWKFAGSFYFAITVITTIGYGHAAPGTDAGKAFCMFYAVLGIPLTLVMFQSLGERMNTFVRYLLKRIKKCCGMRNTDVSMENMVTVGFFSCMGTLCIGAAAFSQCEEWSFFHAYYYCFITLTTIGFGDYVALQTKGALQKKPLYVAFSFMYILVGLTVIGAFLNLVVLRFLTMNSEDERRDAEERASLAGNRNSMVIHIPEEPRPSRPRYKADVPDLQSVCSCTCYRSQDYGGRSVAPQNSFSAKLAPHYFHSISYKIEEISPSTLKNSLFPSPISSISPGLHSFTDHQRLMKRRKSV
KCNQ1 inh = inhibitors of human KCNQ1 potassium channel; hit rate 1.3% among 310,000; B-score at 10 µM; CHO-K1 KCNQ1, FluxOR thallium flux fluorescence; active compounds read high;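 active = compounds whose thallium flux B-score, printed positive for inhibition, exceeds three library SD while starting fluorescence stays within three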;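 also: channel opened by potassium depolarization with thallium stimulus after 20 min compound exposure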
KCNQ1 act = human KCNQ1 channel potentiation or activation | hit rate 0.35% among 310,000 | AID 2648 | CHO-K1 KCNQ1, thallium flux FluxOR fluorescence; active compounds read high | P51787 | B-score at 10 µM;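 active = fluorescence ratio B-score, a plate-corrected score, at least three library SD, with initial intensity B-score within 5 SD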
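Medium – assay buffer, equal DMSO in all wells · Material – CHO-K1 cell line with stable KCNQ1 potassium channel expression · Signal – kinetic FluxOR thallium fluorescence, 10-s 1-Hz baseline, 110-s post-stimulus read · Compound – single concentration per compound, DMSO matched to controls · Schedule – 37 °C overnight plating, 90-min dark dye load, 20-min compound pretreatment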
hERG rescue = shields human hERG channel from block by proarrhythmic agents | activation (rescue from dofetilide block), less the hit threshold, % at 10 µM | hit rate 0.51% among 310,000 | Q12809 | CHO-hERG, FluxOR thallium flux, dofetilide IC70 present;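 active = activation above the mean of controls blocked by dofetilide plus 5 SD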;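 also: thallium influx through hERG after potassium depolarization seen as dye fluorescence rise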
KCNK9 block conf = confirmation of human KCNK9 potassium channel inhibitors | shares compounds with KCNK9 inh | HEK293 KCNK9 cells, FluxOR thallium flux fluorescence | inhibition, % at 10 µM | hit rate 43% among 4,900;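 active = thallium signal inhibited by more than 5 SD of the compound-free buffer control wells, on both duplicate plates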;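 also: 0% = assay buffer control wells without compound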
Kir2-1 spec = mouse Kir2.1 off-target activity of KCNK9 modulators | shares compounds with KCNK9 inh | Kir2.1 cells, FluxOR thallium flux fluorescence | inhibition, % at 10 µM | hit rate 4% among 4,900;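 active = thallium signal drop more than 5 SD beyond the mean of the no-compound control wells, seen in both duplicate plates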;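 also: signal is fluorescence rise after thallium addition divided by baseline fluorescence; plate controls were assay buffer only for no effect and full block by chlorpromazine control for full effect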
KCNK9 uninduced = second check of KCNK9 modulator effects in non-induced HEK293 cells | shares compounds with KCNK9 inh | FluxOR thallium flux | inhibition, % at 10 µM | hit rate 40% among 4,900 | AID 492997;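 active = thallium signal drop beyond 5 SD of the untreated control mean, on both duplicate plates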;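 also: plate controls were buffer only IC0 wells for no effect and SID17386958 at its maximal inhibitory level for full effect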
Starred values were filed as active, the others as inactive; i = inactive; · = no result given. The list is not random: actives were taken first. Their share in the collection is about 3.1%.

SMILES | KCNK3 inh | KCNK9 inh | KCNQ1 inh | KCNQ1 act | hERG rescue | KCNK9 block conf | Kir2-1 spec | KCNK9 uninduced
O=C(OCc1cc(=O)n2cc(Br)ccc2n1)c1ccc(Cl)c(S(=O)(=O)NCc2ccccc2)c1 | i | -11* | i | i | -9 | i | i | i
CC1CCN(c2ccccc2NC(=O)c2cc([N+](=O)[O-])ccc2N2CCOCC2)CC1 | i | -9.8* | 8* | i | -13 | 30%* | i | 30%*
CC(C)CS(=O)(=O)C1=NN2C(=N)/C(=C\c3ccc(OC(=O)c4ccco4)cc3)C(=O)N=C2S1 | i | i | i | i | -30 | i | i | i
COc1ccc(C2CC(O)(c3ccccc3)Oc3cc(OC)c(OC)c(OC)c32)cc1 (stereo not drawn) | i | i | i | i | -7 | · | · | ·
CCN1C[C@@H]2[C@@H]3C(=O)N(Cc4ccccc4)C(=O)[C@@H]3[C@](CC)(C1=O)N2C(=O)c1ccccc1 | i | · | · | · | · | · | · | ·
COc1cccc(N=Nc2ccc(O)c3ncccc23)c1 | i | i | i | i | 16* | i | i | i
Cc1cc([N+](=O)[O-])ccc1N1C(=O)c2ccc(C(=O)Nc3ccccc3C(=O)O)cc2C1=O | i | i | i | i | -10 | · | · | ·
OCCC1CN(Cc2cc(F)ccc2F)CCN1CCCc1ccccc1 (stereo not drawn) | i | i | i | i | -6 | · | · | ·
NS(=O)(=O)c1ccc(CNC(=O)c2ccc(NS(=O)(=O)c3cccs3)cc2)cc1 | i | · | · | · | · | · | · | ·
Cc1cc(SCC(=O)N2CCC(c3noc4ccc(F)cc34)CC2)nc2ccccc12 | i | i | i | i | -12 | i | i | i
Cc1nc(-c2cccc(S(=O)(=O)N3CCCCC3)c2)cs1 | i | i | i | i | -14 | · | · | ·
Cc1ccc2nc(NNC(=O)c3ccc(S(=O)(=O)N4CCc5ccccc5C4)cc3)sc2c1 | i | i | 7* | i | -4 | i | i | i
COc1ccc(OCC(=O)Nc2ccc(N3CCOCC3)c(Cl)c2)cc1 | i | i | i | i | -4 | · | · | ·
CC(C)Sc1nsc2nc(=O)c(/C=C3\C=Nc4ccccc43)c(N)n12 | i | i | i | i | -6 | · | · | ·
COc1ccc(S(=O)(=O)N2CCCCC2)cc1NC(=O)CNc1ccccc1C(C)=O | i | · | · | · | · | · | · | ·
O=C(NCC[C@@H]1C[C@@H]2C=C[C@H]1C2)c1cc(COc2ccc(F)cc2F)on1 | i | -21* | i | i | -8 | 40%* | i | 38%*
C(=N\N1CCN(C2c3ccccc3-c3ccccc32)CC1)/c1ccccn1 | i | i | i | i | -8 | · | · | ·
CC(=O)Oc1cc2cccc(OC(C)=O)c(=O)c2c(OC(C)=O)c1OC(C)=O | i | i | i | i | -10 | · | · | ·
CC(=N\Nc1ccc(Cl)cc1)/C(=N/O)C(=O)Nc1ccccc1 | i | i | i | i | -3 | · | · | ·
O=C(c1cc([N+](=O)[O-])ccc1Cl)N1c2ccccc2Sc2ccccc21 | i | -12* | i | i | -12 | 61%* | i | 45%*
CCC1CCCCN1c1ccc([N+](=O)[O-])cc1/C=N/NC(=O)Cn1c2ccccc2c(=O)c2ccccc21 (stereo not drawn) | i | i | i | i | -1 | · | · | ·
Cc1ccccc1Cn1nc(C)c(NC(=O)c2noc3c2CCc2ccccc2-3)c1C | i | i | i | i | -12 | i | i | i
Cc1cccc(N2CCN(C(=O)CNC(=O)Cc3ccccc3)CC2)c1C | i | · | · | · | · | · | · | ·
CCOC(=O)c1c(-c2ccccc2)csc1NC(=O)c1cc(S(=O)(=O)N2CCOCC2)ccc1C | i | i | i | i | -10 | i | i | i
COc1ccc(CC(=O)Nc2nc(-c3cccnc3)cs2)cc1 | i | i | i | i | -5 | · | · | ·
SMILES | KCNK3 inh | KCNK9 inh | KCNQ1 inh | KCNQ1 act | hERG rescue | KCNK9 block conf | Kir2-1 spec | KCNK9 uninduced
NC(N)=Nc1nc(-c2ccccc2)c2ccccc2n1 | i | -9.6* | i | i | -21 | 27%* | i | i
Cc1cc2c(N=NC(=O)CCc3ccccc3)c(O)[nH]c2cc1Br | i | i | i | i | -10 | · | · | ·
CCN(CC)c1ccc2nc3c4ccccc4c(=O)cc-3oc2c1 | · | i | i | i | -2 | · | · | ·
CCOC(=O)C1=C(O)/C(=C/c2cc(OC)c(O)c(OC)c2)SC1=Nc1ccc(OC)cc1 | i | -9.9* | i | i | -1 | i | i | i
C/C(N)=C(/C#N)C(=O)COC(=O)c1cccc2ccccc12 | i | i | i | i | -6 | · | · | ·
CN(CC(=O)NC(=O)NCc1ccccc1)Cc1ccc(Cl)cc1 | i | i | i | i | -4 | i | i | i
COc1ccc(CNC(=O)CN(C)S(=O)(=O)c2ccc3c(c2)c(=O)n(C)c(=O)n3C)cc1 | i | i | i | i | -5 | · | · | ·
Fc1ccc(CNC(=S)Nc2cccc(Cl)c2)cc1 | i | i | i | i | -18 | · | · | ·
CCOC(=O)c1c(-c2ccccc2)csc1NC(=O)c1nn(CC)cc1Br | i | i | i | i | -10 | · | · | ·
O=C(c1cccc(S(=O)(=O)N2CCCC2)c1)N1CCOCC1 | i | · | · | · | · | · | · | ·
Cc1cc(OCC(=O)N(C(C)C)C(C)C)ccc1Cl | i | i | i | i | 5.0* | i | i | i
CC(=O)Nc1ccc(NC(=O)C(C)OC(=O)[C@@H]2CCCN2C(=O)c2cccs2)cc1 (stereo partly drawn) | i | · | · | · | · | · | · | ·
COc1ccc(-c2cc(=Nc3ccc(C)cc3)c3ccccc3o2)cc1 | i | i | i | i | -9 | · | · | ·
CCOC(=O)CCS(=O)(=O)c1nc(-c2ccccc2)cc(C(F)(F)F)n1 | i | i | i | i | -15 | · | · | ·
CCOC(=O)c1ccc(N2CCCCC2)c(NS(=O)(=O)c2cccc(C(F)(F)F)c2)c1 | i | -11* | i | i | -6 | 56%* | i | 34%*
COc1ccccc1NC(=O)c1nc(S(=O)(=O)Cc2ccccc2)ncc1Cl | i | i | i | i | -8 | · | · | ·
COc1cc(/C=C2\C(=N)N3N=C(S(C)(=O)=O)SC3=NC2=O)cc(OC)c1OCCOc1ccccc1C | i | i | i | i | -31 | i | i | i
Cc1ccc2nsnc2c1S(=O)(=O)N1CCN(Cc2ccc3c(c2)OCO3)CC1 | i | i | i | i | 0 | i | i | i

Screening data deposited in PubChem by Johns Hopkins Ion Channel Center.
